Series [1] concerns P. berghei (sensitive strain). The series can be described thus: blood-schizontocidal activity against P. berghei infection in mice. It counts as in vivo, Plasmodium berghei. The following applies: Swiss mice. The procedure, abridged: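 Swiss mice of either sex (about 15–20 g, same age), six per group, inoculated intraperitoneally on day 0 with 1 × 10^7 infected erythrocytes from a donor mouse. Oral test compound at 100, 50, 25 or 10 mg/kg, CQ diphosphate (10 mg/kg/day × 4) or vehicle started 4 h later, on D0 to D+3. Giemsa tail-blood smears on D+4 and D+7. Curative: parasites eliminated, no relapse, all mice surviving to D+60.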

The subject of another series is P. falciparum (D6). The series can be described thus: in vitro antimalarial activity, plasmodial LDH. The conditions noted are these: Plasmodium falciparum, D6, 72 h, read-out: P. falciparum (D6) IC50. The series is classed as cell-based, Plasmodium falciparum.
For another series, the system named is MRSA (ATCC33591). The series can be described thus: in vitro antibacterial activity. It counts as cell-based, methicillin-resistant Staphylococcus aureus. The following applies: Staphylococcus aureus, ATCC33591|MRSA, read-out: MIC, MRSA. An outline of the steps: (§1)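 Test compound serially diluted in 20% DMSO/saline and plated in duplicate, up to 20 μg/mL. Inoculum in cation-adjusted Mueller–Hinton broth, pH 7.3, set by OD630 to 5 × 10^5 CFU/mL. Incubated 16–20 h at 35 °C; 530 nm read before and after. IC50 is 50% growth inhibition; MIC is no detectable growth. MBC from clear wells subcultured on agar. Ciprofloxacin control.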

In series [2] the test system is M. intracellulare (ATCC23068). The series can be described thus: in vitro antibacterial activity, modified alamarBlue procedure. It counts as cell-based, Mycobacterium intracellulare. The following applies: Mycobacterium intracellulare; for IC50: ATCC23068, read-out: IC50 (concentration that affords 50% growth inhibition), M. intracellulare; for MBC: ATCC23068, read-out: MBC (minimum bactericidal concentration), M. intracellulare; for MIC: ATCC23068, read-out: MIC, M. intracellulare. An outline of the steps:
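Modified alamarBlue microplate method. Test compound serially diluted in 20% DMSO/saline, duplicate wells, up to 20 μg/mL. Inoculum 2.0 × 10^6 CFU/mL in Middlebrook 7H9 with OADC, pH 7.3, containing 5% alamarBlue. Incubated 70–74 h at 37 °C, 10% CO2; fluorescence 544ex/590em read before and after. MIC: no blue-to-pink change. MBC by subculturing blue wells on agar. Ciprofloxacin control.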

For another series, the system named is P. falciparum (W2). The series can be described thus: in vitro antimalarial activity, plasmodial LDH. The following applies: Plasmodium falciparum, W2, 72 h, read-out: P. falciparum (W2) IC50, CQ-resistant W2 strain, 72 h. It counts as cell-based, Plasmodium falciparum. An outline of the steps:
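P. falciparum-infected erythrocytes (2% parasitemia, 2% hematocrit) in RPMI 1640 with 10% human serum and 60 μg/mL amikacin. Exposed to test compound dilutions for 72 h at 37 °C under 90% N2/5% O2/5% CO2. LDH measured with Malstat reagent (30 min, room temperature), then NBT/PES for 1 h in the dark, stopped with 5% acetic acid, read at 650 nm. IC50 from dose-response curves.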

The test system of series [3] is SK-MEL, KB, BT-549, SK-OV-3, VERO and LLC-PK1 cells. Nature of the series: cytotoxicity, neutral red uptake assay. It counts as cell-based, mammalian. The conditions noted are these: highest test concentration 4760 ng/mL. An outline of the steps: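 Cells seeded at 25 000/well and allowed 24 h to reach confluence. Test compound was then added and incubated 48 h. Viable cells were counted by a modified neutral red uptake method. The panel was four human cancer lines and two noncancerous mammalian kidney lines. Doxorubicin served as positive control and DMSO as negative control.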

A further series deals with C. albicans ATCC90028. The series can be described thus: in vitro antifungal activity. The series is classed as cell-based, Candida albicans. The conditions noted are these: Candida albicans; for IC50: ATCC90028, read-out: C. albicans IC50; for MFC: ATCC90028, read-out: C. albicans MFC; for MIC: ATCC90028, read-out: C. albicans MIC. The procedure, abridged:
(§2)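 Modified NCCLS broth method in Sabouraud dextrose. Inoculum set by OD630 to 1.5 × 10^3 CFU/mL. Test compound serially diluted in 20% DMSO/saline, duplicate wells, up to 20 μg/mL. Incubated 70–74 h at 35 °C; 530 nm read before and after. IC50 is 50% growth inhibition; MIC is no detectable growth. MFC from clear wells subcultured on agar. Amphotericin B control.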

The test system of another series is SA (ATCC29213). The series can be described thus: in vitro antibacterial activity. The series is classed as cell-based. The conditions noted are these: Staphylococcus aureus; for IC50: ATCC29213, read-out: IC50 (concentration that affords 50% growth inhibition), SA; for MBC: ATCC29213, read-out: MBC (minimum bactericidal concentration), SA; for MIC: ATCC29213, read-out: MIC, SA. The procedure, abridged: as §1

The subject of the next series is A. fumigatus ATCC 90906. The series can be described thus: in vitro antifungal activity. It counts as cell-based, Aspergillus fumigatus. The conditions noted are these: Aspergillus fumigatus; for IC50: ATCC90906, read-out: A. fumigatus IC50; for MFC: ATCC90906, read-out: A. fumigatus MFC; for MIC: ATCC90906, read-out: A. fumigatus MIC. An outline of the steps:
as §2

A further series deals with C. neoformans ATCC90113. Nature of the series: in vitro antifungal activity. The series is classed as cell-based, Cryptococcus neoformans. The conditions noted are these: Cryptococcus neoformans; for IC50: ATCC90113, read-out: C. neoformans IC50; for MFC: ATCC90113, read-out: C. neoformans MFC; for MIC: ATCC90113, read-out: C. neoformans MIC. An outline of the steps: as §2

Series [4] deals with L. donovani promastigotes. The series can be described thus: in vitro antileishmanial activity, alamarBlue assay. It counts as cell-based, Leishmania donovani. The following applies: Leishmania donovani, 48 h; for IC50: read-out: L. donovani IC50, promastigotes, 48 h; for IC90: read-out: L. donovani IC90, promastigotes, 48 h. Background: Alamar Blue is a resazurin reagent that responds to reducing activity.

What is called MIC is the lowest concentration that inhibits growth of the organism. Usually MFC stands for the lowest tested concentration that kills the fungus rather than only halting it. A word on the IC90: it is the point of the concentration-response curve where the effect stands at 90%.

Values after ≈ are worked out from the molar mass of the structure shown. “Also recorded” adds a separate entry of the source.

Consider `CCCCCOc1c(OC)cc(NC(C)CCCNC(=O)C(N)CCCCN)c2nc(C(C)(C)C)ccc12` (stereo not shown) [compound 92, 2,6-Diamino-N-(4-(2-tert-butyl-6-methoxy-5-(pentyloxy)quinolin-8-ylamino)-pentyl)hexanamide], for which the “P. berghei blood-schizontocidal activity (mice cured/treated)” value in series [1] (25 mg/kg/day × 4, oral) was “inactive (0/6)”; in [1] (50 mg/kg/day × 4, oral), “suppressive activity; also recorded: active (4/6)”; in [1] (100 mg/kg/day × 4, oral), 100% cure and curative (6/6). In addition, the IC50 is 0.11 µg/mL (≈ 0.208 µM) in the series with P. falciparum (D6); > 20 µg/mL in series [2]; 0.052 µg/mL (≈ 0.0982 µM) in the series on P. falciparum (W2); > 20 µg/mL with C. albicans ATCC90028; > 20 µg/mL in the series with SA (ATCC29213); > 20 µg/mL in the series on A. fumigatus ATCC 90906. In addition, the IC50 in the series on C. neoformans ATCC90113 came to 10.9 µg/mL (≈ 20.5 µM). Further, the MIC (with MRSA (ATCC33591); in series [2]; in the series with C. albicans ATCC90028; in the series with SA (ATCC29213); with A. fumigatus ATCC 90906; in the series on C. neoformans ATCC90113) was > 20 µg/mL throughout. The MBC (in series [2]; in the series with SA (ATCC29213)) was > 20 µg/mL each time. In addition, the “cytotoxicity CTX” value in series [3] is “NC (NC, not cytotoxic up to 4760 ng/mL (4.76 μg/mL))”. Further, the MFC with C. albicans ATCC90028, in the series on A. fumigatus ATCC 90906 and in the series with C. neoformans ATCC90113 was > 20 µg/mL throughout.
For `CCCCCCCCOc1c(OC)cc(NC(C)CCCNC(=O)C(N)Cc2cc3ccccc3[nH]2)c2nc(C(C)(C)C)ccc12` (stereo not shown) [compound 122, 2-Amino-N-(4-(2-tert-butyl-6-methoxy-5-(octyloxy)quinolin-8-ylamino)pentyl)-3-(1H-indol-2-yl)propanamide], the IC50 is > 4.76 µg/mL in the series with P. falciparum (D6); 9.32 µg/mL (≈ 14.8 µM) in series [4]; > 20 µg/mL in series [2]; > 4.76 µg/mL in the series on P. falciparum (W2); > 20 µg/mL in the series on C. albicans ATCC90028; 12 µg/mL (≈ 19 µM) in the series on SA (ATCC29213). Further, the figures for the IC50 in the series on A. fumigatus ATCC 90906 and in the series on C. neoformans ATCC90113 were > 20 µg/mL and 6.8 µg/mL (≈ 10.8 µM), respectively. Further, the IC90 in series [4] was determined as 25.7 µg/mL (≈ 40.8 µM). For the same compound, the MIC with MRSA (ATCC33591) was 20 µg/mL (≈ 31.8 µM); in [2], > 20 µg/mL; in the series with C. albicans ATCC90028, > 20 µg/mL; in the series on SA (ATCC29213), 20 µg/mL (≈ 31.8 µM); in the series with A. fumigatus ATCC 90906, > 20 µg/mL; with C. neoformans ATCC90113, 20 µg/mL (≈ 31.8 µM). Moreover, the MBC (in series [2]; in the series with SA (ATCC29213)) was > 20 µg/mL each time. Moreover, the “cytotoxicity CTX” value in series [3] was “NC (NC, not cytotoxic up to 4760 ng/mL (4.76 μg/mL))”. For the same compound, the MFC in the series with C. albicans ATCC90028, in the series with A. fumigatus ATCC 90906 and in the series with C. neoformans ATCC90113 was > 20 µg/mL throughout.
Consider `CCCCCCCCOc1c(OC)cc(NC(C)CCCNC(=O)C2CCCN2)c2nc(C(C)(C)C)ccc12` (stereo not shown) [compound 123, N-(4-(2-tert-Butyl-6-methoxy-5-(octyloxy)quinolin-8-ylamino)pentyl)pyrrolidine-2-carboxamide], for which the IC50 was > 4.76 µg/mL with P. falciparum (D6); 12.4 µg/mL (≈ 22.9 µM) in series [4]; > 20 µg/mL in series [2]; > 4.76 µg/mL with P. falciparum (W2); > 20 µg/mL with C. albicans ATCC90028; 10.4 µg/mL (≈ 19.3 µM) in the series with SA (ATCC29213). Besides, the results for the IC50 in the series with A. fumigatus ATCC 90906 and in the series on C. neoformans ATCC90113 were > 20 µg/mL and 2.89 µg/mL (≈ 5.34 µM), respectively. In series [4], the IC90 stood at 38.4 µg/mL (≈ 71 µM). The MIC in the series on MRSA (ATCC33591) is 10 µg/mL (≈ 18.5 µM); in series [2], > 20 µg/mL; in the series on C. albicans ATCC90028, > 20 µg/mL; in the series on SA (ATCC29213), 20 µg/mL (≈ 37 µM); in the series with A. fumigatus ATCC 90906, > 20 µg/mL; with C. neoformans ATCC90113, 5 µg/mL (≈ 9.25 µM). Moreover, the figures for the MBC (in series [2]; in the series with SA (ATCC29213)) were > 20 µg/mL and 20 µg/mL (≈ 37 µM), respectively. Further, the “cytotoxicity CTX” value in series [3] is recorded as “NC (NC, not cytotoxic up to 4760 ng/mL (4.76 μg/mL))”. Also, the MFC in the series on C. albicans ATCC90028 is > 20 µg/mL; in the series with A. fumigatus ATCC 90906, > 20 µg/mL; in the series on C. neoformans ATCC90113, 5 µg/mL (≈ 9.25 µM).
